The results in this text go back to PubChem BioAssay AID504383 (The Scripps Research Institute Molecular Screening Center, 2011).

In all, about 2,500 compounds went through this assay and about 1,200 (48%) were called active.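 How the source made its calls: active means mean activation above the low control average plus 3 SD, as set in the primary screen (cut at about 12% in these data); inactive means the rest.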 The set was probably picked from earlier hits. The list shows a part of the results.

In the assay the target is Troponin I, cardiac muscle (Homo sapiens) + Troponin T, cardiac muscle (Homo sapiens) + Troponin C, slow skeletal and cardiac muscles (Homo sapiens) (UniProt P19429+P45379+P63316). Kind of assay: calcium sensitizers of cardiac thin filaments – biochemical, IANBD-TnC fluorescence, triplicate, confirmation (AID 504383).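 Further: 0% = DMSO at 0.472 mM calcium and 100% = DMSO at 2.9 mM calcium.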 The conditions noted are these: IANBD-labeled cardiac RTF, Ca2+ sensitivity fluorescence; at 7.2 µM; stronger effect = higher value; scaled from EC20 to saturating calcium; tested at EC20 calcium, 0.472 mM. The gist of the method:
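System: Labelled thin filament complex | Technique: Filament fluorescence intensity | Benchmarks: Low control EC20 calcium, high control EC100 calcium | Timing: 15 min at 25 °C | Compound dosing: One dose, 7.2 µM nominal | Probe or stimulus: Ca2+ 0.472 mM, EC20 level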
Consider `CC1(C)CC2CC(C)(CN2C(=S)Nc2ccccc2F)C1` (stereo not drawn), for which the activation is 3.28% (inactive).

`CN(C)c1ccc(/C=C2\SC(N3CCCCC3)=NC2=O)cc1`: the activation was 1160% (active).

As for `CCN(CC)c1ccc2c(c1)oc(=O)c1c(Cl)cc(=O)oc12`, the activation was 63.5% (active).

Take `COc1ccc(C2C(C(=O)c3cccs3)=C(O)C(=O)N2c2nnc(C)s2)cc1OC` (stereo not drawn): the activation is 7.86% (inactive).

Turning to `COc1cccc2c1C(=O)c1c(O)c3c(c(O)c1C2=O)CC(O)(C(C)=NNC(=O)c1ccc(Cl)c(Cl)c1)CC3OC1CC(N)C(O)C(C)O1` (stereo not drawn), the activation was 5.43% (inactive).

Take `CN1C2CCC1/C(=C/c1cccn1C)C(=O)/C2=C\c1cccn1C`: the activation is 9.37% (inactive).

On to `CCOCCc1nnc(NC(=O)COC)s1`, for which the activation was 3.67% (inactive).

On to `CCOC(=O)c1sc(N)c(C#N)c1COC(=O)CNC(=O)c1cc(OC)c(OC)c(OC)c1`, for which the activation was 67.4% (active).

Regarding `O=C(COC(=O)C1CCC(=O)N1)Nc1ccc(Oc2ccccc2)cc1` (stereo not drawn), the activation is 5.98% (inactive).

With `CCn1c(C)c(CCC(=O)O)c(=O)n2nc(-c3ccccc3OC)cc12`, the activation was 11.7% (active).

On to `CCN(CC)c1ccc(/C=c2/sc3nnc(-c4ccccc4C)n3c2=O)cc1`, for which the activation is 12% (active).

Take `O=C(CS(=O)(=O)c1cn(Cc2ccc(F)cc2)c2ccccc12)N1CCOCC1`: the activation is 1.62% (inactive).

Turning to `O=C(Nc1ccccc1)NC1CS(=O)(=O)CC1O` (stereo not drawn), the activation was 149% (active).

For `CN1CCN(C(=O)c2cc3ccccc3[nH]2)CC1`, the activation was 6.99% (inactive).

In the case of `O=c1cc2c(c(-c3ccccc3)n1Cc1ccccc1)[C@H](CCO)NC2`, the activation was 16.1% (active).

Turning to `O=C(O)c1ccc2c(c1)S(=O)(=O)c1ccccc1C2=O`, the activation was 6.82% (inactive).

For the molecule `CN1C(=O)c2cccc3c(N)ccc(c23)C1=O`, the activation is 5.53% (inactive).

Take `Cc1cc(/C=C2\SC(=S)N(Cc3ccco3)C2=O)c(C)n1-c1ccccc1`: the activation is 17.4% (active).

As to `CC(OC(=O)/C(C#N)=C/c1ccc(N(C)C)cc1)C(=O)N(C)c1ccccc1` (stereo not drawn), the activation was 17.5% (active).

With `CCN(CC(=O)Nc1c(F)cccc1F)C(=O)CNC(=O)COc1ccccc1`, the activation was -0.22% (inactive).

Consider `O=C(OCCN1CCCCC1)c1ccccc1Br`, for which the activation is 3.85% (inactive).

With `CCNC(=O)NNC(=O)C1CC(c2cccs2)=NO1` (stereo not drawn), the activation is 4.43% (inactive).

As for `N#C/C(=C\c1ccc(N2CCOCC2)o1)c1nc2ccccc2[nH]1`, the activation was 29.6% (active).

Consider `N#Cc1c(NC(=O)C2CC=CCC2C(=O)O)sc2c1CCCCCC2` (stereo not drawn), for which the activation was 6.81% (inactive).

For the molecule `NC(=S)Nc1c(Cl)cccc1Cl`, the activation is 1.18% (inactive).

With `Cc1cccn2c(=O)c(/C=C3\SC(=S)NC3=O)c(NCCCN3CCOCC3)nc12`, the activation is 63.9% (active).

Take `Cc1ccc(-c2nc(C)sc2CC(=O)O)cc1`: the activation is 28.5% (active).

As to `O=C(COc1ccccc1)NC(=S)Nc1cccc(NC(=O)c2ccccc2Cl)c1`, the activation was 7.06% (inactive).

As to `COC(=O)c1ccc(Oc2c(F)c(F)nc(N3CCOCC3)c2F)cc1`, the activation was 5.29% (inactive).

As for `CCOc1cc(C2C3=C(CCCC3=O)N(C)C3=C2C(=O)CCC3)cc(Cl)c1O`, the activation is 6.5% (inactive).

On to `CCN(CC)c1ccc(/C=C2\SC(N)=NC2=O)cc1`, for which the activation is 108% (active).

On to `Cn1c2c(c(=O)n(C)c1=O)C(C(F)(F)F)(C(F)(F)F)N=C(CCC1CCCCC1)N2`, for which the activation was 9.24% (inactive).

For `COc1cccc(CNC(=O)CN(C)S(=O)(=O)c2ccc3c(c2)c(=O)n(C)c(=O)n3C)c1`, the activation was 11.5% (inactive).

For the molecule `CCCNC(=O)c1ccc(N2CCC3(CC2)CC(c2cccc(Br)c2)=NO3)c(NC(=O)c2cccc(C)c2)c1`, the activation was 9.93% (inactive).

Take `COC(=O)C1=C(C)NC(=O)/C1=C\N(C)C`: the activation was 29.9% (active).

`CC(C)(C)c1cc(NCc2ccccn2)n2ncc(-c3ccc(Cl)cc3)c2n1`: the activation was 7.76% (inactive).

For `COc1ccc(CNc2nn[nH]n2)cc1OC`, the activation was 18.4% (active).

As for `O=C(NCc1ccco1)C1Cc2ccccc2CN1C(=O)c1ccco1` (stereo not drawn), the activation is 2880% (active).

As for `CCN1CCc2c(sc(NC(=O)c3ccc(S(=O)(=O)N(C)c4ccccc4)cc3)c2C(=O)NC)C1`, the activation is 10.6% (inactive).

With `Cc1cc(N2CCN(c3nc(-c4ccc([N+](=O)[O-])cc4)cs3)CC2)c2ccccc2n1`, the activation was 14.9% (active).

For `Cc1ccccc1-c1noc(-c2cccs2)n1`, the activation is 24.3% (active).

Consider `Cc1cc(S(=O)(=O)N2CCCC(C(=O)Nc3ccc(C(=O)O)cc3)C2)ccc1Cl` (stereo not drawn), for which the activation was 41.5% (active).

Consider `CC(C)(C)c1cc(NC(=O)c2cccc(S(=O)(=O)N3CCOCC3)c2)no1`, for which the activation is 23.5% (active).

For the molecule `COc1ccc(-c2noc(CCC(=O)NCCc3ccccc3)n2)cc1`, the activation is 10.9% (inactive).

Regarding `Cc1cccn2c(=O)c(/C=C3\SC(=S)N(CC(C)C)C3=O)c(NCCCOC(C)C)nc12`, the activation is 111% (active).

Turning to `O=S(=O)(/N=C(/Nc1nc2ccccc2s1)c1ccccc1)c1ccc(F)cc1`, the activation is 11.4% (inactive).

Take `O=C1N/C(=C\c2ccsc2)C(=O)N1Cc1ccc(F)cc1`: the activation was 4.06% (inactive).

As for `COc1cccc(OCCCn2cc(/C=C3/C(=N)N4C=C(C)SC4=NC3=O)c3ccccc32)c1`, the activation is 9.3% (inactive).

In the case of `COc1ccccc1C(=O)Nc1nnn(C)n1`, the activation was 10% (inactive).

Consider `COc1ccc(C2C(C(=O)c3ccccc3)N3c4ccccc4C=CC3C2[N+](=O)[O-])cc1` (stereo not drawn), for which the activation is 47.8% (active).

As for `CC(C)(C)OC(=O)N1CC=C2C(C#N)=C(N)C(C#N)(C#N)C(c3cccs3)C2C1` (stereo not drawn), the activation is 8.81% (inactive).

`COCCCNc1c2c3c(cccc3[nH]c1=O)C(=O)c1ccccc1-2`: the activation was 13.2% (active).

Take `COC1C/C(=N\O)C2OC(c3ccccc3)OCC2O1` (stereo not drawn): the activation was 6.29% (inactive).

Turning to `CCC(=O)N(C)CCc1cc2c(c(OC)c1/C=N/NC(=O)c1ccc(Br)cc1)OCO2`, the activation was 8.22% (inactive).

With `C=CCOc1ccc(Br)cc1CNCC`, the activation was 29.4% (active).

As for `COc1ccc(OC)c(C2=C/C(=C/c3ccccn3)C(=O)O2)c1`, the activation was 6.12% (inactive).

As to `O=c1cc2oc3cc(O)c(O)cc3c(-c3ccccc3O)c-2cc1O`, the activation is 16.1% (active).

For `CC(=O)C1=C(O)CCCC1=NCc1nc2ccccc2[nH]1`, the activation is 2.38% (inactive).

Take `O=C(O)C(c1ccccc1)N1C(=O)/C(=C\c2ccc(-c3ccc(Br)cc3)o2)SC1=S` (stereo not drawn): the activation is 186% (active).

With `Nc1c(C(=O)c2ccc(Cl)cc2)sc2nsc(SCCN3CCOCC3)c12`, the activation is 12.7% (active).

Turning to `COc1ccc(-[n+]2c(C)cc(/C=C3\Sc4ccccc4N3C)cc2C)cc1`, the activation is 249% (active).

For the molecule `CCC(C(=O)O)N1C(=O)/C(=C/c2cccn2C)SC1=S` (stereo not drawn), the activation was 52.1% (active).

Turning to `Cc1c(O)ccc(/C(Cc2ccc3ccccc3n2)=N\N)c1O`, the activation is 9.3% (inactive).

For the molecule `Cc1ccc(NC(=O)CO/N=C/c2ccc(N(C)C)cc2)cc1`, the activation was 6.41% (inactive).

As for `CCOC(=O)COn1c(=O)c(-c2cc3ccccc3o2)[n+]([O-])c2ccccc21`, the activation was 2.03% (inactive).

In the case of `Cc1ccc(N=Cc2sc(O)c3ccccc23)cc1`, the activation was 7.98% (inactive).

Regarding `CCOc1ccc(C2C(C#N)=C(N)SC(N)=C2C#N)cc1OCC`, the activation is 51.3% (active).

For `CCc1cccc2cc3c(N)c(C(=O)Nc4ccc(S(=O)(=O)N5CCCC5)cc4)sc3nc12`, the activation is 24.8% (active).

Regarding `Cc1ccnc(N/C=C(\C#N)c2nc(-c3cccc(Br)c3)cs2)c1`, the activation was 27.5% (active).

`CCCCNc1nc(-c2ccccc2)nc(-n2ccnc2)n1`: the activation is 15.9% (active).

Consider `O=C1NC(=S)/C(=C\c2ccc(-c3ccccc3Cl)o2)S1`, for which the activation is 14.2% (active).

Turning to `O=C(N/N=C/c1sc2ccccc2c1O)c1ccccc1`, the activation was 66.7% (active).

Consider `CN(C)c1ccc(/C=C2\C(=N)N3N=C(CC(=O)N4CCCCC4)SC3=NC2=O)cc1`, for which the activation was 41.6% (active).

In the case of `O=C(CSc1ccc(-c2cccs2)nn1)N1CCCCC1`, the activation was 0.96% (inactive).

Regarding `Cc1nc([N+](=O)[O-])c(Br)n1CC(=O)c1ccc2ccccc2c1`, the activation is 10.5% (inactive).

On to `CCCn1c(=N)n(CC(O)c2ccco2)c2ccccc21` (stereo not drawn), for which the activation was 2.41% (inactive).

For `C=CCN1C(=O)c2cccc3c(N4CCCCC4)ccc(c23)C1=O`, the activation was 15.9% (active).

`COc1ccc2[nH]c(C(=O)N3CCC(Cc4ccccc4)CC3)cc2c1`: the activation is 13.6% (active).

Regarding `CC1CCC(C(C)C)C(OC(=O)Cn2c(-c3ccccc3)[n+](C)c3ccccc32)C1` (stereo not drawn), the activation was 10.7% (inactive).

As for `Cc1cc(=O)n2nc(N3CCCC3C(=O)Nc3ccc(C(C)C)cc3)sc2n1` (stereo not drawn), the activation was 426% (active).

For the molecule `COC(=O)c1sccc1NC(=O)CSCC(=O)O`, the activation was 0.67% (inactive).

Turning to `CCOC(=O)/C(=C/C=C1\Sc2cc(OCC)c(OCC)cc2N1CC)C(C)=O`, the activation was 40% (active).

In the case of `CC(C)(C)C(=O)/C=c1\s/c(=C\c2ccc(-c3ccc([N+](=O)[O-])cc3)o2)c(=O)n1CC(=O)NC(N)=O`, the activation was 46.3% (active).

Turning to `COc1ccc(OC)c(/C=C2\N=C(c3ccccc3)OC2=O)c1`, the activation was 33.8% (active).

As for `N#CC1=C(N)Oc2cc(O)c(Cl)cc2C1c1ccccc1F` (stereo not drawn), the activation was 162% (active).

For `CN(C)c1ccc(/C=N/NC(=O)c2cnc3ccccc3c2)cc1`, the activation is 6.1% (inactive).

In the case of `CCOC(=O)c1cc2c(s1)-c1ccccc1CC2`, the activation is 0.58% (inactive).

For `Cc1ccc(OCc2ccc(C(=O)O)o2)cc1C`, the activation is 4.06% (inactive).

Turning to `CCOC(=O)c1ccc(NC(=O)c2cc3c(C)nn(-c4ccccc4Cl)c3s2)s1`, the activation was 16.9% (active).

With `CCN(CC)C(=O)c1ccc(/C=C/c2c[nH]c3ccccc23)[n+](C)c1`, the activation is 11.1% (inactive).

Regarding `Cc1ccc(N=C2NC(=O)/C(=C/c3cccnc3)S2)cc1C`, the activation was 3.85% (inactive).

`Cc1cc(Cn2nc(C(=O)NCC3CC3)cc2-c2ccccc2)on1`: the activation was 6.6% (inactive).

Regarding `CCC(C)n1ncn(-c2ccc(N3CCN(c4ccc(OCC5COC(Cn6cncn6)(c6ccc(Cl)cc6Cl)O5)cc4)CC3)cc2)c1=O` (stereo not drawn), the activation was 390% (active).

Regarding `CN1CCC/C1=C/C=C1\SC(=S)NC1=O`, the activation is 4.23% (inactive).

Turning to `Cc1cc(C)c(/C=C2\C(=O)Nc3ccccc32)[nH]1`, the activation is 14.2% (active).

As for `Cc1ccc(OCCCC(=O)NC2CCCCC2)cc1`, the activation was 4.78% (inactive).

Regarding `O=C1c2cccc3cccc(c23)C(=O)N1CC1CCN(S(=O)(=O)c2ccc(F)cc2)CC1`, the activation is 134% (active).

For `Cc1ccc(N=Cc2sc(O)c3ccccc23)c(C)c1`, the activation is 7.52% (inactive).
